Data from ChEMBL document CHEMBL1287726, “Bisaryldiketene derivatives: A new class of selective ligands for c-myc G-quadruplex DNA” (Bioorg Med Chem, 2010).
Where “and” joins values, the source holds several entries; their conditions need not be identical. Equal entries are not always repeated. Calls of active or inactive are those of the source. The calls are words filed in the database; no cut-off is given here.

Tests used:
Nucleic Acid [1] = test: Binding affinity to F-c-kit1-T G-quadruplex DNA assessed as change in melting temperature at 1 uM by FRET assay (reference value: 54 degC); type: nucleic-acid assay
How it was run: (§1)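 FRET melting of dual FAM/TAMRA-labelled oligonucleotide (0.2 μM), pre-annealed in K+ buffer (90 °C 5 min, slow cooling, 4 °C overnight), in 10 mM Tris-HCl pH 7.4, 60 mM KCl with ligand at 1 μM. Equilibrated 25 °C 5 min, then heated 1 °C/min to 95 °C; excitation 492 nm, emission 516 nm. ΔTm = Tm(DNA+ligand) − Tm(DNA).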

Nucleic Acid [2] = test: Binding affinity to F-c-kit2-T G-quadruplex DNA assessed as change in melting temperature at 1 uM by FRET assay (reference value: 75 degC); type: nucleic-acid assay; how it was run: as §1
Nucleic Acid [3] = test: Binding affinity to F22T G-quadruplex DNA assessed as decrease in melting temperature at 1 uM by FRET assay in presence of duplex DNA competitor ds26; type: nucleic-acid assay
How it was run: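 Competitive FRET melting: 0.2 μM F22T premixed with excess duplex ds26 (3 μM or 10 μM), ligand at 1 μM, in 10 mM Tris-HCl pH 7.4, 60 mM KCl. Heated 1 °C/min from 25 °C to 95 °C; ex 492/em 516 nm; ΔTm determined.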

Nucleic Acid [4] = test: Binding affinity to single-strand Pu27 oligonucleotide assessed as formation of G-quadruplex complex after 3 mins by PCR stop assay; type: nucleic-acid assay
How it was run: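 PCR stop assay: Pu27 with complementary Pu27rev (10 pmol each), 0.16 mM dNTP, 2.5 U Taq polymerase and ligand in 1× PCR buffer. Cycling 94 °C 3 min, then 35 cycles of 94 °C/58 °C/72 °C, 30 s each. Double-stranded product detected by electrophoresis; IC50 is the concentration inhibiting amplification by 50%.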

[5] = system: human telomeric G-quadruplex DNA F21T (human); test: Binding affinity to F21T G-quadruplex DNA assessed as change in melting temperature at 1 uM by FRET assay (reference value: 60 degC)
Nucleic Acid [6] = test: Binding affinity to F10T hairpin duplex DNA assessed as change in melting temperature at 1 uM by FRET assay (reference value: 64 degC)
[7] = system: c-myc G-quadruplex DNA F22T (human); test: Binding affinity to human F22T G-quadruplex DNA assessed as change in melting temperature at 1 uM by FRET assay (reference value: 78 degC)
Nucleic Acid [8] = test: Binding affinity to F22T G-quadruplex DNA assessed as decrease in melting temperature at 1 uM by FRET assay in presence of G-quadruplex DNA competitor HTG21; type: nucleic-acid assay
How it was run: (§2)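 Competitive FRET melting: 0.2 μM F22T with ligand at 1 μM, without or with 3 μM or 10 μM unlabelled G-quadruplex competitor (c-kit1, c-kit2 or HTG21), in 10 mM Tris-HCl pH 7.4, 60 mM KCl. Heated 1 °C/min from 25 °C to 95 °C; ex 492/em 516 nm; ΔTm determined.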

Nucleic Acid [9] = test: Binding affinity to F22T G-quadruplex DNA assessed as change in melting temperature at 1 uM by FRET assay in presence of G-quadruplex DNA competitor c-kit1; type: nucleic-acid assay; how it was run: as §2
Nucleic Acid [10] = test: Binding affinity to F22T G-quadruplex DNA assessed as change in melting temperature at 1 uM by FRET assay in presence of G-quadruplex DNA competitor c-kit2; type: nucleic-acid assay; how it was run: as §2
Nucleic Acid [11] = test: Binding affinity to Pu27 G-quadruplex DNA assessed as change in melting temperature by isothermal titration calorimetry; type: nucleic-acid assay
How it was run: (§3)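 ITC at 25 °C: preannealed G-quadruplex (5 μM) in cell, ligand (400 μM) in syringe, both in 10 mM Tris-HCl pH 7.4, 150 mM KCl, degassed. Thirty 10 μL injections at 4 min intervals. Heats of ligand dilution into buffer subtracted before fitting the integrated thermograms for K, ΔH, ΔS.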

Nucleic Acid [12] = test: Binding affinity to c-kit1 G-quadruplex DNA assessed as change in melting temperature by isothermal titration calorimetry; type: nucleic-acid assay; how it was run: as §3
Nucleic Acid [13] = test: Binding affinity to c-kit2 G-quadruplex DNA assessed as change in melting temperature by isothermal titration calorimetry; type: nucleic-acid assay; how it was run: as §3
Nucleic Acid [14] = test: Binding affinity to HTG21 G-quadruplex DNA assessed as change in melting temperature by isothermal titration calorimetry; type: nucleic-acid assay; how it was run: as §3
Nucleic Acid [15] = test: Selectivity ratio, K for F22T G-quadruplex DNA to K for c-kit1 G-quadruplex DNA; type: nucleic-acid assay
Nucleic Acid [16] = test: Selectivity ratio, K for F22T G-quadruplex DNA to K for c-kit2 G-quadruplex DNA; type: nucleic-acid assay
Nucleic Acid [17] = test: Selectivity ratio, K for F22T G-quadruplex DNA to K for human F21T G-quadruplex DNA; type: nucleic-acid assay

Structure (SMILES) | ΔTm (Nucleic Acid [1]) [°C] | ΔTm (Nucleic Acid [2]) [°C] | Activity (Nucleic Acid [3]) | IC50 (Nucleic Acid [4]) [µM] | ΔTm [5] [°C] | ΔTm (Nucleic Acid [6]) [°C] | ΔTm [7] [°C] | Activity (Nucleic Acid [8]) | Activity (Nucleic Acid [9]) [%] | Activity (Nucleic Acid [10]) [%] | K (Nucleic Acid [11]) | K (Nucleic Acid [12]) [×10⁵ /M] | K (Nucleic Acid [13]) [×10⁵ /M] | K (Nucleic Acid [14]) [×10⁴ /M] | Selectivity ratio (Nucleic Acid [15]) | Selectivity ratio (Nucleic Acid [16]) | Selectivity ratio (Nucleic Acid [17])
C[n+]1cccc2cc(/C=C/C(=O)/C=C/c3ccc4c(ccc[n+]4C)c3)ccc21 | 24 | 17 | inactive | 0.7 | 17 | 0 | 13 | – | – | – | – | – | – | – | – | – | –
C[n+]1cccc2cc(/C=C3\C[N+](C)(C)C/C(=C\c4ccc5c(ccc[n+]5C)c4)C3=O)ccc21 | 14 | 6 | inactive | 12.6 | 7 | 0 | 7 | – | – | – | – | – | – | – | – | – | –
O=C(/C=C/c1ccc2ncccc2c1)/C=C/c1ccc2ncccc2c1 | 10 | 5 | inactive | > 20 | 3 | 0 | 2 | – | – | – | – | – | – | – | – | – | –
CN1C/C(=C\c2ccc3ncccc3c2)C(=O)/C(=C/c2ccc3ncccc3c2)C1 | 1 | 1 | inactive | > 20 | 4 | 0 | 1 | – | – | – | – | – | – | – | – | – | –
C[n+]1cccc2cc(/C=C3\CC/C(=C\c4ccc5c(ccc[n+]5C)c4)C3=O)ccc21 | 29 | 20 | inactive | 0.9 | 23 | 1 | 17 | Active | 40 | 40 | 8.05 ×10⁶ /M and 4.42 ×10⁴ /M | 3.08 | 1.27 | 3.61 | 25 | 25 | 200
C[n+]1cccc2cc(/C=C3/CCC/C(=C/c4ccc5c(ccc[n+]5C)c4)C3=O)ccc21 | 17 | 12 | inactive | 1.1 | 10 | 0 | 9 | – | – | – | – | – | – | – | – | – | –
O=C1/C(=C/c2ccc3ncccc3c2)CC/C1=C\c1ccc2ncccc2c1 | 1 | 0 | inactive | > 20 | 0 | 0 | 2 | – | – | – | – | – | – | – | – | – | –
O=C1/C(=C\c2ccc3ncccc3c2)CCC/C1=C/c1ccc2ncccc2c1 | 1 | 0 | inactive | > 20 | 0 | 0 | 2 | – | – | – | – | – | – | – | – | – | –
